Experimental data published in ChEMBL document CHEMBL1240473, “Synthesis and bioassay of aminosulfonyl-1,3,4-oxadiazoles and their interconversion to 1,3,4-thiadiazoles” (2010).
Converted amounts (≈) assume the structure as drawn.

Tests used:
Type in all cases: functional
Bacillus subtilis [1] = experiment: Antimicrobial activity against Bacillus subtilis NCIM 2063 after 24 hrs by microdilution susceptibility method; settings: NCIM 2063, 24 h
Procedure, shortened: (§1)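 Broth microdilution MIC with NCIM strains. Compounds and the references (chloramphenicol, antibacterial; ketoconazole, antifungal) were dissolved in DMSO at 800 and diluted two-fold from 400 down to 6.25. Wells were inoculated with the microbial suspension and incubated at 36 °C, 24 h for bacteria and 48 h for fungi. MIC was the lowest concentration with no visible growth.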

Klebsiella pneumoniae [2] = experiment: Antimicrobial activity against Klebsiella pneumoniae NCIM 2957 after 24 hrs by microdilution susceptibility method; settings: NCIM 2957, 24 h; procedure, shortened: as §1
Proteus vulgaris [3] = experiment: Antimicrobial activity against Proteus vulgaris NCIM 2027 after 24 hrs by microdilution susceptibility method; settings: NCIM 2027, 24 h
Fusarium solani [4] = experiment: Antimicrobial activity against Fusarium solani NCIM 1330 after 48 hrs by microdilution susceptibility method; settings: NCIM 1330, 48 h; procedure, shortened: as §1
Curvularia lunata [5] = experiment: Antimicrobial activity against Curvularia lunata NCIM 716 after 48 hrs by microdilution susceptibility method; settings: NCIM 716, 48 h; procedure, shortened: as §1
Aspergillus niger [6] = experiment: Antimicrobial activity against Aspergillus niger NCIM 596 after 48 hrs by microdilution susceptibility method; settings: NCIM 596, 48 h; procedure, shortened: as §1
[7] = Antioxidant activity assessed as nitric oxide scavenging activity at 100 uM after 120 min by Griess assay
Procedure, shortened: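 Sodium nitroprusside (5 mM) in phosphate buffer pH 7.4 was incubated with test compound dissolved in dioxane/methanol at 25 °C for 120 min. A solvent-only control was run in parallel. Aliquots were mixed 1:1 with Griess reagent (1% sulfanilamide, 0.1% N-naphthylethylenediamine dihydrochloride, 2% o-phosphoric acid in water).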

[8] = test system: Radical scavenging activity; experiment: Antioxidant activity assessed as DPPH free radical scavenging activity at 100 uM after 20 mins
Procedure, shortened: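 Compound solutions were added to DPPH in dioxane/ethanol and kept at ambient temperature for 20 min, then absorbance was read at 517 nm. Percent inhibition = (A_control − A_sample)/A_control × 100, […].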

Staphylococcus aureus [9] = experiment: Antimicrobial activity against Staphylococcus aureus NCIM 5021 at 100 ug/disk after 24 hrs by agar disc-diffusion method; settings: NCIM 5021, 24 h, read-out: DIZ
Procedure, shortened: (§2)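 Agar disc diffusion with NCIM strains. Sterile 6 mm filter-paper discs were moistened with compound in DMSO at 100 or 200 per disc and placed on agar plates pre-inoculated with each organism. Plates were incubated at 37 °C. Growth-inhibition zone diameter was read at 24 h for bacteria and 48 h for fungi.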

Staphylococcus aureus [10] = experiment: Antimicrobial activity against Staphylococcus aureus NCIM 5021 at 200 ug/disk after 24 hrs by agar disc-diffusion method; settings: NCIM 5021, 24 h, read-out: DIZ; procedure, shortened: as §2
Bacillus subtilis [11] = experiment: Antimicrobial activity against Bacillus subtilis NCIM 2063 at 100 ug/disk after 24 hrs by agar disc-diffusion method; settings: NCIM 2063, 24 h, read-out: DIZ; procedure, shortened: as §2
Bacillus subtilis [12] = experiment: Antimicrobial activity against Bacillus subtilis NCIM 2063 at 200 ug/disk after 24 hrs by agar disc-diffusion method; settings: NCIM 2063, 24 h, read-out: DIZ; procedure, shortened: as §2
Klebsiella pneumoniae [13] = experiment: Antimicrobial activity against Klebsiella pneumoniae NCIM 2957 at 100 ug/disk after 24 hrs by agar disc-diffusion method; settings: NCIM 2957, 24 h, read-out: DIZ; procedure, shortened: as §2
Klebsiella pneumoniae [14] = experiment: Antimicrobial activity against Klebsiella pneumoniae NCIM 2957 at 200 ug/disk after 24 hrs by agar disc-diffusion method; settings: NCIM 2957, 24 h, read-out: DIZ; procedure, shortened: as §2
Proteus vulgaris [15] = experiment: Antimicrobial activity against Proteus vulgaris NCIM 2027 at 100 ug/disk after 24 hrs by agar disc-diffusion method; settings: NCIM 2027, 24 h, read-out: DIZ
Proteus vulgaris [16] = experiment: Antimicrobial activity against Proteus vulgaris NCIM 2027 at 200 ug/disk after 24 hrs by agar disc-diffusion method; settings: NCIM 2027, 24 h, read-out: DIZ
Fusarium solani [17] = experiment: Antimicrobial activity against Fusarium solani NCIM 1330 at 100 ug/disk after 48 hrs by agar disc-diffusion method; settings: NCIM 1330, 48 h, read-out: DIZ; procedure, shortened: as §2
Fusarium solani [18] = experiment: Antimicrobial activity against Fusarium solani NCIM 1330 at 200 ug/disk after 48 hrs by agar disc-diffusion method; settings: NCIM 1330, 48 h, read-out: DIZ; procedure, shortened: as §2
Curvularia lunata [19] = experiment: Antimicrobial activity against Curvularia lunata NCIM 716 at 100 ug/disk after 48 hrs by agar disc-diffusion method; settings: NCIM 716, 48 h, read-out: DIZ; procedure, shortened: as §2
Curvularia lunata [20] = experiment: Antimicrobial activity against Curvularia lunata NCIM 716 at 200 ug/disk after 48 hrs by agar disc-diffusion method; settings: NCIM 716, 48 h, read-out: DIZ; procedure, shortened: as §2
Aspergillus niger [21] = experiment: Antimicrobial activity against Aspergillus niger NCIM 596 at 100 ug/disk after 48 hrs by agar disc-diffusion method; settings: NCIM 596, 48 h, read-out: DIZ; procedure, shortened: as §2
Aspergillus niger [22] = experiment: Antimicrobial activity against Aspergillus niger NCIM 596 at 200 ug/disk after 48 hrs by agar disc-diffusion method; settings: NCIM 596, 48 h, read-out: DIZ; procedure, shortened: as §2
Staphylococcus aureus [23] = experiment: Antimicrobial activity against Staphylococcus aureus NCIM 5021 after 24 hrs by microdilution susceptibility method; settings: NCIM 5021, 24 h; procedure, shortened: as §1

Row | Compound | MIC (Bacillus subtilis [1]) [µg/mL] | MIC (Klebsiella pneumoniae [2]) [µg/mL] | MIC (Proteus vulgaris [3]) [µg/mL] | MIC (Fusarium solani [4]) [µg/mL] | MIC (Curvularia lunata [5]) [µg/mL] | MIC (Aspergillus niger [6]) [µg/mL] | Activity [7] [%] | Activity [8] [%] | zone of inhibition at 100 µg/disc (Staphylococcus aureus [9]) [mm] | zone of inhibition at 200 µg/disc (Staphylococcus aureus [10]) [mm] | zone of inhibition at 100 µg/disc (Bacillus subtilis [11]) [mm] | zone of inhibition at 200 µg/disc (Bacillus subtilis [12]) [mm] | zone of inhibition at 100 µg/disc (Klebsiella pneumoniae [13]) [mm] | zone of inhibition at 200 µg/disc (Klebsiella pneumoniae [14]) [mm] | zone of inhibition at 100 µg/disc (Proteus vulgaris [15]) [mm] | zone of inhibition at 200 µg/disc (Proteus vulgaris [16]) [mm] | zone of inhibition at 100 µg/disc (Fusarium solani [17]) [mm] | zone of inhibition at 200 µg/disc (Fusarium solani [18]) [mm] | zone of inhibition at 100 µg/disc (Curvularia lunata [19]) [mm] | MIC (Staphylococcus aureus [23]) [µg/mL] | other results
1 | O=S(=O)(Cc1nnc(-c2ccc(Cl)cc2)s1)Nc1ccc(Cl)cc1 | 100 (≈ 250 µM) | 200 (≈ 500 µM) | 200 (≈ 500 µM) | 200 (≈ 500 µM) | 100 (≈ 250 µM) | 200 (≈ 500 µM) | 35.7 | 34.6 | 25 | 27 | 23 | 26 | 19 | 22 | 18 | 20 | 27 | 30 | 25 | 100 (≈ 250 µM) | zone of inhibition at 200 µg/disc (Curvularia lunata [20]): 27 mm; zone of inhibition at 100 µg/disc (Aspergillus niger [21]): 20 mm; zone of inhibition at 200 µg/disc (Aspergillus niger [22]): 23 mm
2 | Cc1ccc(NS(=O)(=O)Cc2nnc(CS(=O)(=O)c3ccc(C)cc3)s2)cc1 | 50 (≈ 114 µM) | 100 (≈ 229 µM) | 100 (≈ 229 µM) | 50 (≈ 114 µM) | 100 (≈ 229 µM) | 100 (≈ 229 µM) | 20.3 | 21.7 | 25 | 28 | 27 | 29 | 25 | 27 | 24 | 26 | 27 | 35 | 25 | 50 (≈ 114 µM) | zone of inhibition at 200 µg/disc (Curvularia lunata [20]): 33 mm; zone of inhibition at 100 µg/disc (Aspergillus niger [21]): 22 mm; zone of inhibition at 200 µg/disc (Aspergillus niger [22]): 26 mm
3 | O=C(N[C@H](CO)[C@H](O)c1ccc([N+](=O)[O-])cc1)C(Cl)Cl [CHLORAMPHENICOL] | 6.25 (≈ 19.3 µM) | 12.5 (≈ 38.7 µM) | 12.5 (≈ 38.7 µM) | – | – | – | – | – | 35 | 41 | 38 | 44 | 37 | 42 | 42 | 45 | – | – | – | 6.25 (≈ 19.3 µM) | –
4 | O=S(=O)(Cc1nnc(CS(=O)(=O)c2ccc(Cl)cc2)s1)Nc1ccc(Cl)cc1 | 25 (≈ 52.3 µM) | 50 (≈ 105 µM) | 50 (≈ 105 µM) | 50 (≈ 105 µM) | 50 (≈ 105 µM) | 50 (≈ 105 µM) | 28.2 | 29.9 | 31 | 33 | 28 | 32 | 28 | 30 | 25 | 28 | 33 | 37 | 34 | 25 (≈ 52.3 µM) | zone of inhibition at 200 µg/disc (Curvularia lunata [20]): 36 mm; zone of inhibition at 100 µg/disc (Aspergillus niger [21]): 32 mm; zone of inhibition at 200 µg/disc (Aspergillus niger [22]): 33 mm
5 | O=S(=O)(Cc1nnc(CS(=O)(=O)c2ccccc2)s1)Nc1ccccc1 | 25 (≈ 61 µM) | 50 (≈ 122 µM) | 100 (≈ 244 µM) | 100 (≈ 244 µM) | 100 (≈ 244 µM) | 50 (≈ 122 µM) | 22.6 | 23.8 | 27 | 30 | 29 | 31 | 27 | 29 | 23 | 26 | 31 | 33 | 30 | 50 (≈ 122 µM) | zone of inhibition at 200 µg/disc (Curvularia lunata [20]): 32 mm; zone of inhibition at 100 µg/disc (Aspergillus niger [21]): 29 mm; zone of inhibition at 200 µg/disc (Aspergillus niger [22]): 30 mm
